# Measured values: ChEMBL document CHEMBL1777697, “Imidazolone-amide bridges and their effects on tubulin polymerization in cis-locked vinylogous combretastatin-A4 analogues: synthesis and biological evaluation” (Bioorg Med Chem, 2011)
# pIC50: −log10 of the molar value. Calls of active or inactive are those of the source. No cut-off for these calls is given here.
# Tests used:
# MDA-MB-435 = assay: Cytotoxicity against human MDA-MB-435 cells after 72 hrs by MTT assay; type: functional, cell-based; conditions: MDA-MB-435, 72 h
# How it was run: (§1)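 Log-phase cells seeded at 40000–50000 cells/mL, attached overnight, then exposed to 10^-4–10^-9 M compound for 72 h at 37 °C, 5% CO₂. Viable cells measured by MTT, absorbance 570 nm. Triplicates in at least three independent assays; IC50 by nonlinear regression.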
# CCRF-CEM = assay: Cytotoxicity against human CEM cells after 72 hrs by MTT assay; type: functional, cell-based; how it was run: as §1
# LoVo [1] = assay: Cytotoxicity against human LoVo cells after 72 hrs by MTT assay; type: functional, cell-based; how it was run: as §1
# Bos taurus = species on record: Bos taurus; assay: Inhibition of bovine brain tubulin polymerization at 10 uM after 60 mins by turbidimetry analysis
# LoVo [2] = assay: Cell cycle arrest in human LoVo cells assessed as accumulation at G2/M phase at 25 uM after 24 hrs using propidium iodide staining by flow cytometry relative to control; type: functional
# How it was run: (§2)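 LOVO cells (10⁶) treated 24 h with compound; pelleted, fixed in citrate buffer, RNase A 20 min, then propidium iodide 20 min. DNA content read by flow cytometry to give percentage of cells per cycle phase, untreated cells as control.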
# LoVo [3] = assay: Cell cycle arrest in human LoVo cells assessed as accumulation at G2/M phase at 5 uM after 24 hrs using propidium iodide staining by flow cytometry (reference value: 13%); type: functional; how it was run: as §2
structure (smiles),measurement,setting,value
COc1cc(-c2[nH]c(=O)[nH]c2C(=O)Nc2ccc(Cl)c(Cl)c2)cc(OC)c1OC,pIC50,MDA-MB-435,4.72
same,pIC50,CCRF-CEM,4.92
same,pIC50,LoVo [1],5.31
COc1cc2c(c(OC)c1OC)-c1ccc(OC)c(=O)cc1[C@@H](NC(C)=O)CC2 [COLCHICINE],pIC50,MDA-MB-435,8.14
same,pIC50,CCRF-CEM,7.76
same,pIC50,LoVo [1],7.00
COc1cc(-c2[nH]c(=O)[nH]c2C(=O)Nc2ccc(C)c(Cl)c2)cc(OC)c1OC,pIC50,MDA-MB-435,5.08
same,pIC50,CCRF-CEM,5.68
same,pIC50,LoVo [1],5.26
COc1cc(-c2[nH]c(=O)[nH]c2C(=O)Nc2cccc([N+](=O)[O-])c2)cc(OC)c1OC,pIC50,MDA-MB-435,4.35
same,pIC50,CCRF-CEM,< 3.70
same,pIC50,LoVo [1],4.46
COc1cc(-c2[nH]c(=O)[nH]c2C(=O)Nc2ccc(Cl)cc2)cc(OC)c1OC,pIC50,MDA-MB-435,3.82
same,pIC50,CCRF-CEM,< 3.70
same,pIC50,LoVo [1],3.96
COc1cc(-c2[nH]c(=O)[nH]c2C(=O)Nc2cc(C)cc(C)c2)cc(OC)c1OC,pIC50,MDA-MB-435,4.47
same,pIC50,CCRF-CEM,4.71
same,pIC50,LoVo [1],4.63
COc1cc(-c2[nH]c(=O)[nH]c2C(=O)Nc2cccc3ccccc23)cc(OC)c1OC,pIC50,MDA-MB-435,5.03
same,pIC50,CCRF-CEM,4.93
same,pIC50,LoVo [1],5.46
COc1cc(-c2[nH]c(=O)[nH]c2C(=O)Nc2cccc(C)c2)cc(OC)c1OC,inhibition,Bos taurus,Active
same,pIC50,MDA-MB-435,6.12
same,pIC50,CCRF-CEM,6.74
same,pIC50,LoVo [1],6.21
COc1ccc(NC(=O)c2[nH]c(=O)[nH]c2-c2cc(OC)c(OC)c(OC)c2)cc1OC,pIC50,MDA-MB-435,5.31
same,pIC50,CCRF-CEM,5.38
same,pIC50,LoVo [1],4.92
COc1cc(-c2[nH]c(=O)[nH]c2C(=O)Nc2ccc(C)cc2)cc(OC)c1OC,inhibition,Bos taurus,Active
same,pIC50,MDA-MB-435,6.20
same,pIC50,CCRF-CEM,6.62
same,pIC50,LoVo [1],5.33
COc1ccc(NC(=O)c2[nH]c(=O)[nH]c2-c2cc(OC)c(OC)c(OC)c2)cc1N,inhibition,Bos taurus,Active
same,pIC50,MDA-MB-435,6.21
same,Activity,LoVo [2],74%
same,Activity,LoVo [3],28%
same,pIC50,CCRF-CEM,6.48
same,pIC50,LoVo [1],5.47
COc1ccc(NC(=O)c2[nH]c(=O)[nH]c2-c2cc(OC)c(OC)c(OC)c2)cc1,pIC50,MDA-MB-435,4.76
same,pIC50,CCRF-CEM,5.64
same,pIC50,LoVo [1],4.45
COc1cc(-c2[nH]c(=O)[nH]c2C(=O)Nc2ccccc2)cc(OC)c1OC,pIC50,MDA-MB-435,4.39
same,pIC50,CCRF-CEM,4.34
same,pIC50,LoVo [1],4.11
COc1ccc(NC(=O)c2[nH]c(=O)[nH]c2-c2cc(OC)c(OC)c(OC)c2)cc1[N+](=O)[O-],inhibition,Bos taurus,inactive
same,pIC50,MDA-MB-435,< 3.62
same,pIC50,CCRF-CEM,< 3.70
same,pIC50,LoVo [1],4.36
COc1cc(-c2[nH]c(=O)[nH]c2C(=O)Nc2cccc(Cl)c2)cc(OC)c1OC,pIC50,MDA-MB-435,5.32
same,pIC50,CCRF-CEM,5.32
same,pIC50,LoVo [1],5.44
COc1cc(-c2[nH]c(=O)[nH]c2C(=O)Nc2ccc(C(C)(C)C)cc2)cc(OC)c1OC,pIC50,MDA-MB-435,4.49
same,pIC50,CCRF-CEM,4.41
same,pIC50,LoVo [1],4.47
